Calls of active or inactive are those of the source. No cut-off for these calls is given here.
These molecules were tested on Colletotrichum fragariae (assay: Antifungal activity against Colletotrichum fragariae assessed as zone of inhibition).
Format: functional
How it was run: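 Direct 1D-TLC bioautography on glass-backed Si gel plates (activated 1 h at 100 °C). Standards were applied at […] from 5 µM ethanolic solutions (1 × 10-5 µmol/spot) and developed in 1:1 EtOAc/hexanes. Plates were sprayed three times with conidia (ca. 3 × 10^5/mL) in PDB with 0.1% agar and 0.1% Tween-80, then incubated at 24 °C with a 12 h photoperiod. Inhibition zones were measured after 4 days.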

**Q.** CC(C)Oc1cccc(NC(=O)c2ccccc2C(F)(F)F)c1 was tested. Which Activity did it give?
**A.** inactive

**Q.** Which Activity does the source give for O=CNC(N1CCN(C(NC=O)C(Cl)(Cl)Cl)CC1)C(Cl)(Cl)Cl (stereo not given) here?
**A.** inactive

**Q.** How did the Activity turn out when c1ccc2[nH]c(-c3cscn3)nc2c1 was run?
**A.** inactive

**Q.** With Nc1c(Cl)cc([N+](=O)[O-])cc1Cl [ALLISAN] as the molecule, how does the inhibition zone (IZ) read?
**A.** 80 mm2

**Q.** CO/C=C(/C(=O)OC)c1ccccc1Oc1cc(Oc2ccccc2C#N)ncn1 [AZOXYSTROBIN] was tested. Which inhibition zone (IZ) did it give?
**A.** 80 mm2

**Q.** Which inhibition zone (IZ) does the source give for COC(=O)Nc1nc2ccccc2[nH]1 [CARBENDAZIM] here?
**A.** 24 mm2

**Q.** How did the inhibition zone (IZ) turn out when CC(=O)O.CCCCCCCCCCCCNC(=N)N [DODINE] was run?
**A.** 20 mm2

**Q.** Which inhibition zone (IZ) does the source give for O=[N+]([O-])c1c(Cl)c(Cl)c(Cl)c(Cl)c1Cl [PENTACHLORONITROBENZENE] here?
**A.** 5 mm2

**Q.** COC(=O)NC(=S)Nc1ccccc1NC(=S)NC(=O)OC [THIOPHANATE METHYL] was tested. Which inhibition zone (IZ) did it give?
**A.** 24 mm2

**Q.** With C=CC1(C)OC(=O)N(c2cc(Cl)cc(Cl)c2)C1=O (stereo not given) [VINCLOZOLIN] as the molecule, how does the inhibition zone (IZ) read?
**A.** 48 mm2

From ChEMBL document CHEMBL1155561, “A new 2D-TLC bioautography method for the discovery of novel antifungal agents To control plant pathogens” (2000)
